Source: PubChem BioAssay
Inconclusive results are not listed.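 How the source made its calls, unless noted: active means RAM network inhibition above 8.4% in each of two replicates, 3 SD over the compound average; inconclusive means above 8.4% inhibition in only one replicate; inactive means 8.4% inhibition or less in each replicate.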

Key:
[1] = OD615 S. cerevisiae growth inhibition, permissive medium, pilot counter-assay, permissive growth control for S. cerevisiae lifespan shortening project (AID 705;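 active means growth inhibition above 25% in both replicates, a cutoff set 3 SD above the mean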); details: OD615, 24 h, at 10 µM, active compounds read high
How it was run: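 Test system: Saccharomyces cerevisiae strain carrying genetically modified DeaD replicative-lifespan system; buffer or medium: SC raffinose/galactose permissive medium; dosing: one dose 10 µM, DMSO 0.25% final; times: 24 h exposure, 30 °C; measured by: OD at 615 nm; read-out basis: growth inhibition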

[2] = Restrictive medium S. cerevisiae growth inhibition, OD615, pilot screen of yeast lifespan reduction project, restrictive growth control (AID 706;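 active means growth inhibition above a set limit, 3 SD over mean compound inhibition, in both replicates, cut at about 43% in these data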;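 further: modified DeaD lifespan yeast strain shifted to restrictive glucose medium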); details: OD615, 48 h, at 10 µM, active compounds read high
How it was run: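 material = engineered S. cerevisiae DeaD strain | buffer or medium = glucose-based CSMM-D restrictive medium | dosing = one concentration, 10 µM final, 0.25% DMSO | schedule = 4 h pre-growth plus 48 h compound exposure, 30 °C | detection = OD615 absorbance reading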

[3] = viability gain of MRP-1-high H69AR cells under doxorubicin, pilot screen, MRP-1 activator project, CellTiter-Glo, duplicate (AID 807;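 active means viability increase at or above a cutoff of the median across tested compounds plus 3 SD, cut at about 8.5% in these data, passing the limit was not always enough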;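 further: compound pretreatment 18-22 h then 72 h combined with doxorubicin; 0% = doxorubicin alone and 100% = vehicle without doxorubicin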); details: H69AR viability with doxorubicin, CellTiter-Glo luminescence; at 10 µM; active compounds read high
[4] = growth suppression of beta-catenin knockout HCT116, pilot screen, human colon tumor cells (AID 823;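 active means cell viability at or below a set limit in both duplicate runs, the limit being the all-compound median minus 4 SD, cut at about 23% in these data, passing the limit was not always enough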;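 further: 0% = wells killed by 20 µM Hyamine and 100% = untreated DMSO cell wells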); details: CellTiter-Glo, 60 h, at 10 µM, active compounds read low
[5] = growth suppression of PTEN-deleted HCT116, pilot screen, cell-based, HCT116 clonal line, CellTiter-Glo (AID 824;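 active means viability at or below 27.92% in each of two runs, the all-compound median minus 4 SD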;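 further: 0% = 20 µM Hyamine control and 100% = vehicle cell control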); details: 60 h, at 10 µM, active compounds read low
[6] = inhibitors of the yeast RAM network, pilot screen, dse1pr::URA3 reporter, 5-FOA selection (AID 869;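 active means inhibition over a set limit, the all-compound mean plus 3 SD, in both replicate runs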;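 further: 0% = DMSO wells with no growth and 100% = 10 µM 1-NA-PP1 with full growth; RAM network block rescues cells from 5-FOA so hits raise OD615 growth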); details: S. cerevisiae dse1pr::URA3 5-FOA growth, OD615, 2 d; at 10 µM; active compounds read high; strain carries analog-sensitive mutant Cbk1 kinase
[7] = RAM signaling pathway blockade in yeast – S. cerevisiae, Pdr1DBD-CYC8 efflux-inhibited sensitized strain, primary screen (AID 1298);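 further: 0% = DMSO untreated cells without growth and 100% = 10 µM 1-NA-PP1 full growth; higher means more yeast growth rescued from 5-FOA killing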; details: S. cerevisiae cbk1-as DSE1-URA3 strain, 5-FOA growth OD615, 2 d; at 50 µM; active compounds read high

CCOC(=O)c1cccc(NC(=O)CCS(=O)(=O)c2cccc3nsnc23)c1
inactive: growth inhibition [1] -0.82% | growth inhibition [2] -22% | viability increase [3] -3.74% | viability [4] 100% | viability [5] 97% | inhibition [6] 0.99% | RAM network inhibition [7] 2.43%

CCCn1cnc2cc(NCc3ccccn3)ccc21
inactive: growth inhibition [1] -5.07% | growth inhibition [2] 8.03% | viability increase [3] -2.58% | viability [4] 98.5% | viability [5] 100% | inhibition [6] 2.06% | RAM network inhibition [7] -2.3%

O=C(NCCN1CCN(c2cccc(Cl)c2)CC1)C1CCCN(S(=O)(=O)c2cnc[nH]2)C1 (configuration not stated)
inactive: growth inhibition [1] 3.09% | growth inhibition [2] 3.15% | viability increase [3] -1.5% | viability [4] 91.1% | viability [5] 89.7% | inhibition [6] 0.895% | RAM network inhibition [7] 5.7%

CCCC(=O)Nc1ccccc1-c1nnc(SC)[nH]c1=O
inactive: growth inhibition [1] -10.4% | growth inhibition [2] 1.72% | viability increase [3] -2.76% | viability [4] 113% | viability [5] 99.3% | inhibition [6] 1.06% | RAM network inhibition [7] 1.27%

CC(=O)Nc1ccc(OCC=C(Cl)Cl)cc1
inactive: growth inhibition [1] 2.81% | growth inhibition [2] 5.66% | viability increase [3] 1.02% | viability [4] 97.2% | viability [5] 102% | inhibition [6] 0.805% | RAM network inhibition [7] 1.16%

Cc1cc2cc(CNC(=O)c3ccc(S(=O)(=O)N4CCCCC4)cc3)ccc2n1C
inactive: growth inhibition [1] 14.5% | growth inhibition [2] 11.4% | viability increase [3] -0.91% | viability [4] 97.4% | viability [5] 94.2% | inhibition [6] 1.04% | RAM network inhibition [7] 3.71%

CCS(=O)(=O)NCc1csc(-c2ccccc2)n1
inactive: growth inhibition [1] -0.375% | growth inhibition [2] -0.625% | viability increase [3] -2% | viability [4] 89.9% | viability [5] 87.5% | inhibition [6] 0.635% | RAM network inhibition [7] 5.48%

Cc1ccc(C(=O)CC2(O)C(=O)N(C)c3ccccc32)o1 (configuration not stated)
inactive: growth inhibition [1] -7.12% | growth inhibition [2] -13.5% | viability increase [3] -2.33% | viability [4] 99.3% | viability [5] 96.2% | inhibition [6] 0.645% | RAM network inhibition [7] 1.32%

O=C(NCc1ccccn1)Nc1cccc(Cl)c1
inactive: growth inhibition [1] -14.7% | growth inhibition [2] -9.4% | viability increase [3] -2.22% | viability [4] 97.7% | viability [5] 94.5% | inhibition [6] 0.095% | RAM network inhibition [7] 2.46%

Cc1ccc(C)c(N2CCN(C(=O)CCS(=O)(=O)c3cccc4nonc34)CC2)c1
inactive: growth inhibition [1] -16.3% | growth inhibition [2] -12.5% | viability increase [3] -5.38% | viability [4] 88.8% | viability [5] 91.8% | inhibition [6] 1.31% | RAM network inhibition [7] 6.07%

O=C(CN1C(=O)c2ccccc2C1=O)Nc1cccc2cccnc12
inactive: growth inhibition [1] -14.6% | growth inhibition [2] -12.1% | viability increase [3] -1.1% | viability [4] 104% | viability [5] 106% | inhibition [6] 0.36% | RAM network inhibition [7] 5.82%

COc1cccc(C2NC(=O)NC(C)=C2C(=O)OCCSC)c1OC (configuration not stated)
inactive: growth inhibition [1] -3.21% | growth inhibition [2] -16.4% | viability increase [3] -0.87% | viability [4] 93.7% | viability [5] 90.6% | inhibition [6] 1.07% | RAM network inhibition [7] 2.02%

COc1ccc(C(=O)N2CCN(c3ccc(C)cc3C)CC2)cc1OC
inactive: growth inhibition [1] -12.4% | growth inhibition [2] -0.18% | viability increase [3] 3.24% | viability [4] 72.9% | viability [5] 85.7% | inhibition [6] 1.66% | RAM network inhibition [7] 2.92%

C/C=C/Cn1c(N(C)Cc2ccccc2)nc2c1c(=O)[nH]c(=O)n2C
inactive: growth inhibition [1] -17.4% | growth inhibition [2] -23.1% | viability increase [3] 0.04% | viability [4] 102% | viability [5] 87.6% | inhibition [6] 0.445% | RAM network inhibition [7] 3.49%

COc1cccc(-n2nnc3c(=O)n(C/C=C/c4ccccc4)cnc32)c1
inactive: growth inhibition [1] -5.38% | growth inhibition [2] -7.15% | viability increase [3] 0.57% | viability [4] 92.3% | viability [5] 86.9% | inhibition [6] 3.2% | RAM network inhibition [7] 2.07%

CCC1Oc2ccc(C)cc2N(CC(=O)N2CCN(c3ccc(F)cc3)CC2)C1=O (configuration not stated)
inactive: growth inhibition [1] 5.46% | growth inhibition [2] 11.1% | viability increase [3] -3.35% | viability [4] 90% | viability [5] 83.5% | inhibition [6] -0.495% | RAM network inhibition [7] -0.06%

C=CCn1c(CCCNC(=O)C(C)(C)C)nc2ccccc21
inactive: growth inhibition [1] -10.7% | growth inhibition [2] -20.9% | viability increase [3] -1.33% | viability [4] 99.7% | viability [5] 96.1% | inhibition [6] 0.295% | RAM network inhibition [7] 5.54%

COc1ccc(C2CC(c3ccc(Cl)c(Cl)c3)Nc3nc(N)nn32)cc1 (configuration not stated)
inactive: growth inhibition [1] -6.79% | growth inhibition [2] 12.7% | viability increase [3] -2.3% | viability [4] 75.4% | viability [5] 76.4% | inhibition [6] 2.52% | RAM network inhibition [7] 5.52%

Cc1cc(C(=O)Nc2nnc(C3CCCCC3)s2)cs1
inactive: growth inhibition [1] -9.12% | growth inhibition [2] 1.04% | viability increase [3] 1.38% | viability [4] 94.7% | viability [5] 101% | inhibition [6] 4.87% | RAM network inhibition [7] 9.03%

Cc1cc(C)c(C#N)c(Oc2ccc(O)cc2)n1
inactive: growth inhibition [1] -14.7% | growth inhibition [2] -10.3% | viability increase [3] -2.42% | viability [4] 98.7% | viability [5] 90.9% | inhibition [6] 2.56% | RAM network inhibition [7] 2.67%

COCN(C#N)c1nc(OC)nc(OC)n1
inactive: growth inhibition [1] 0.79% | growth inhibition [2] 7.01% | viability increase [3] 2.98% | viability [4] 103% | viability [5] 104% | inhibition [6] -0.1% | RAM network inhibition [7] 2.34%

O=C(NC1CCN(C(=O)N2c3ccccc3Sc3ccccc32)CC1)c1ccco1
inactive: growth inhibition [1] -3.83% | growth inhibition [2] -13.8% | viability increase [3] -3.6% | viability [4] 65.1% | viability [5] 59.7% | inhibition [6] -0.48% | RAM network inhibition [7] 4.1%

CCOc1ccccc1NC(=O)C1CCC(CNc2c(N3CCOCC3)c(=O)c2=O)CC1 (configuration not stated)
inactive: growth inhibition [1] 0.95% | growth inhibition [2] -1.83% | viability increase [3] -0.66% | viability [4] 108% | viability [5] 92.7% | inhibition [6] 1.43% | RAM network inhibition [7] 1.18%

CC12CN3CC(C)(CN(C1)C3c1ccc3ccccc3c1O)C2=O (configuration not stated)
inactive: growth inhibition [1] -10.8% | growth inhibition [2] -19.3% | viability increase [3] -0.54% | viability [4] 101% | viability [5] 100% | inhibition [6] -0.515% | RAM network inhibition [7] -0.68%

O=C(O)CCc1nnc2n(Cc3ccc(F)cc3)c(=O)c3ccccc3n12
inactive: growth inhibition [1] -4.64% | growth inhibition [2] 5.36% | viability increase [3] -0.62% | viability [4] 99.2% | viability [5] 90.8% | inhibition [6] 1.04% | RAM network inhibition [7] 1.56%

CN1C[N+]([O-])=C(c2ccccc2)C1(C)C
inactive: growth inhibition [1] -1.95% | growth inhibition [2] -8.32% | viability increase [3] -2.64% | viability [4] 98.7% | viability [5] 91.2% | inhibition [6] 0.69% | RAM network inhibition [7] 1.81%

C=C1c2cc(CC)ccc2NC(=O)N1c1ccc(C)cc1
inactive: growth inhibition [1] -6.46% | growth inhibition [2] -2.23% | viability increase [3] 3.36% | viability [4] 97.9% | viability [5] 101% | inhibition [6] 0.37% | RAM network inhibition [7] 0.61%

COC(=O)CC1Oc2ccccc2N(Cc2ccccc2)C1=O (configuration not stated)
inactive: growth inhibition [1] -21.8% | growth inhibition [2] -15.5% | viability increase [3] -0.13% | viability [4] 92.2% | viability [5] 92.5% | inhibition [6] 1.56% | RAM network inhibition [7] 3.83%

COc1ccc(OC)c2sc(NC(=O)C(C)C)nc12
inactive: growth inhibition [1] -15.2% | growth inhibition [2] -18% | viability increase [3] -1.14% | viability [4] 105% | viability [5] 92% | inhibition [6] 1.31% | RAM network inhibition [7] 9.63%

CC1Cc2nc(SCC(=O)N3CCOCC3)n(-c3ccccc3)c(=O)c2S1 (configuration not stated)
inactive: growth inhibition [1] -10.7% | growth inhibition [2] -11.7% | viability increase [3] -0.68% | viability [4] 111% | viability [5] 104% | inhibition [6] 0.16% | RAM network inhibition [7] 0.95%

COc1ccccc1C(=O)NCc1ccc2c(c1)OCO2
inactive: growth inhibition [1] -21.2% | growth inhibition [2] -10.3% | viability increase [3] 0.91% | viability [4] 107% | viability [5] 107% | inhibition [6] 0.52% | RAM network inhibition [7] 2.54%

Cc1ccc2c(c1)c1c(n2CC(O)CN2C(=O)CNC2=O)C(=O)CCC1 (configuration not stated)
inactive: growth inhibition [1] 3.38% | growth inhibition [2] 7.05% | viability increase [3] 4.52% | viability [4] 101% | viability [5] 101% | inhibition [6] 1.74% | RAM network inhibition [7] 3.57%

Nc1[nH]nc2nc(N3CCOCC3)nc(-c3ccccc3)c12
inactive: growth inhibition [1] -7.04% | growth inhibition [2] 4.65% | viability increase [3] -4.39% | viability [4] 88.2% | viability [5] 88.3% | inhibition [6] 2.38% | RAM network inhibition [7] 1.55%

Cc1cc(C)nc(/N=C2\NC(=O)CC(C(=O)O)N2CCc2c[nH]c3ccccc23)n1 (configuration not stated)
inactive: growth inhibition [1] -0.875% | growth inhibition [2] -4.41% | viability increase [3] -2.04% | viability [4] 93.3% | viability [5] 84.1% | inhibition [6] 0.67% | RAM network inhibition [7] -0.83%

CCOC(=O)CCn1cc(F)c(=O)n(Cc2ccccc2)c1=O
inactive: growth inhibition [1] 3.69% | growth inhibition [2] 2.14% | viability increase [3] -0.3% | viability [4] 105% | viability [5] 96.1% | inhibition [6] 0.42% | RAM network inhibition [7] 1.43%

O=C(CCCC(=O)Nc1cccnc1)Nc1cccnc1
inactive: growth inhibition [1] -6.39% | growth inhibition [2] 3.58% | viability increase [3] -0.66% | viability [4] 103% | viability [5] 99.2% | inhibition [6] 0.385% | RAM network inhibition [7] 6.65%
